Laboratory results published in ChEMBL document CHEMBL3097989, “Antimicrobial activity of de novo designed cationic peptides against multi-resistant clinical isolates” (Eur J Med Chem, 2014).
The source made the active and inactive calls. No cut-off for these calls is given here. Where a SMILES comes first, the peptide text is derived from it.

Tests used:
[1] = system: Pseudomonas aeruginosa; assay: Antibacterial activity against Pseudomonas aeruginosa ATCC 27853 by microdilution test; type: functional
In short: (§1)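 MIC by standard broth microdilution following CLSI recommendations, in Mueller Hinton broth supplemented with Ca²⁺ (20-25mg/L) and Mg²⁺ (10-12.5mg/L); peptides tested against a panel of multi-resistant clinical isolates plus ATCC reference strains.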

[2] = system: Pseudomonas aeruginosa; assay: Antibacterial activity against Pseudomonas aeruginosa M13513 clinical isolate expressing blaKPC-2 gene by microdilution test; type: functional; in short: as §1
[3] = system: Staphylococcus warneri; assay: Antibacterial activity against Staphylococcus warneri M6823 clinical isolate expressing mecA gene by microdilution test; type: functional
In short: (§2)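 MIC by standard broth microdilution following CLSI recommendations, in Mueller Hinton broth supplemented with Ca²⁺ (20-25 mg/L) and Mg²⁺ (10-12.5 mg/L); ATCC reference strains included in the panel.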

[4] = system: Staphylococcus aureus; assay: Antibacterial activity against Staphylococcus aureus ATCC 29213 by microdilution test; type: functional; in short: as §2
[5] = system: Staphylococcus cohnii; assay: Antibacterial activity against Staphylococcus cohnii M6767 clinical isolate expressing mecA gene by microdilution test; type: functional; in short: as §2
[6] = Toxicity in human RBC assessed as hemolytic activity relative to control; type: cell-based, Erythrocyte; settings: red blood cells (RBC), read-out: Activity
In short: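 Heparinized human whole blood diluted 3x in PBS and centrifuged 10 min at 1500 rpm, repeated three times. Cells resuspended to 10% (v/v), then diluted to about 0.5% (v/v). Peptides added at various concentrations for 30 min at 37 °C. Supernatant absorbance read at 550 nm. Lysis calculated against buffer (0%) and water (100%). Readings taken in triplicate and averaged.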

[7] = system: Escherichia coli; assay: Antibacterial activity against Escherichia coli ATCC 25922 by microdilution test; type: functional; in short: as §1
[8] = system: Staphylococcus aureus; assay: Antibacterial activity against Staphylococcus aureus M6794 clinical isolate expressing mecA gene by microdilution test; type: functional; in short: as §2
[9] = system: Klebsiella pneumoniae; assay: Antibacterial activity against Klebsiella pneumoniae M13540 clinical isolate expressing blaKPC-2 gene by microdilution test; type: functional; in short: as §1
[10] = system: Enterococcus faecalis; assay: Antibacterial activity against Enterococcus faecalis M4992 clinical isolate expressing vanA gene by microdilution test; type: functional; in short: as §1
[11] = system: Acinetobacter sp.; assay: Antibacterial activity against Acinetobacter sp. M7978 clinical isolate expressing blaIMP-1 gene by microdilution test; type: functional; in short: as §1
[12] = system: Acinetobacter sp.; assay: Antibacterial activity against Acinetobacter sp. M5277 clinical isolate expressing blaPER gene by microdilution test; type: functional; in short: as §1
[13] = system: Pseudomonas aeruginosa; assay: Antibacterial activity against Pseudomonas aeruginosa M5470 by microdilution test; type: functional; in short: as §2
[14] = system: Acinetobacter sp.; assay: Antibacterial activity against Acinetobacter sp. M9665 clinical isolate expressing blaOXA-51 gene by microdilution test; type: functional; in short: as §1
[15] = system: Enterococcus faecalis; assay: Antibacterial activity against Enterococcus faecalis M4449 clinical isolate expressing vanA gene by microdilution test; type: functional; in short: as §1
[16] = system: Acinetobacter sp.; assay: Antibacterial activity against Acinetobacter sp. M13523 clinical isolate expressing blaOXA-51 gene by microdilution test; type: functional; in short: as §1
[17] = system: Enterococcus faecalis; assay: Antibacterial activity against Enterococcus faecalis M4899 clinical isolate expressing vanB gene by microdilution test; type: functional; in short: as §1
[18] = system: Enterococcus faecium; assay: Antibacterial activity against Enterococcus faecium M2481 clinical isolate expressing vanB gene by microdilution test; type: functional; in short: as §1
[19] = system: Pseudomonas aeruginosa; assay: Antibacterial activity against Pseudomonas aeruginosa M7712 clinical isolate expressing blaSPM gene by microdilution test; type: functional; in short: as §2
[20] = system: Enterococcus faecium; assay: Antibacterial activity against Enterococcus faecium M2304 clinical isolate expressing vanA gene by microdilution test; type: functional; in short: as §1
[21] = system: Enterococcus faecalis; assay: Antibacterial activity against Enterococcus faecalis ATCC 29212 by microdilution test; type: functional; in short: as §1
[22] = system: Pseudomonas aeruginosa; assay: Antibacterial activity against Pseudomonas aeruginosa M5200 clinical isolate expressing blaVIM and blaGES-1 gene by microdilution test; type: functional; in short: as §2
[23] = system: Pseudomonas aeruginosa; assay: Antibacterial activity against Pseudomonas aeruginosa PCOS12 by microdilution test; type: functional; in short: as §2
[24] = system: Enterococcus faecium; assay: Antibacterial activity against Enterococcus faecium M2664 clinical isolate expressing vanA gene by microdilution test; type: functional; in short: as §1
[25] = system: Klebsiella pneumoniae; assay: Antibacterial activity against Klebsiella pneumoniae M9491 clinical isolate expressing blaMOX gene by microdilution test; type: functional; in short: as §1
[26] = system: Klebsiella pneumoniae; assay: Antibacterial activity against Klebsiella pneumoniae M9140 clinical isolate expressing blaCIT gene by microdilution test; type: functional; in short: as §1
[27] = system: Enterococcus faecalis; assay: Antibacterial activity against Enterococcus faecalis M6383 clinical isolate expressing vanA gene by microdilution test; type: functional; in short: as §1
[28] = system: Klebsiella pneumoniae; assay: Antibacterial activity against Klebsiella pneumoniae M9170 clinical isolate expressing blaOXA-GIII gene by microdilution test; type: functional; in short: as §1
[29] = system: Acinetobacter sp.; assay: Antibacterial activity against Acinetobacter sp. M5282 clinical isolate expressing blaOXA-51 gene by microdilution test; type: functional; in short: as §1
[30] = system: Enterococcus faecium; assay: Antibacterial activity against Enterococcus faecium PZAP95 by microdilution test; type: functional; in short: as §1
[31] = system: Enterococcus faecalis; assay: Antibacterial activity against Enterococcus faecalis ATCC 51299 clinical isolate expressing vanB gene by microdilution test; type: functional; in short: as §1
[32] = system: Acinetobacter sp.; assay: Antibacterial activity against Acinetobacter sp. M9013 clinical isolate expressing blaOXA-51 and blaIMP gene by microdilution test; type: functional; in short: as §1
[33] = system: Pseudomonas aeruginosa; assay: Antibacterial activity against Pseudomonas aeruginosa M7525 clinical isolate expressing blaSPM gene by microdilution test; type: functional; in short: as §2
[34] = system: Pseudomonas aeruginosa; assay: Antibacterial activity against Pseudomonas aeruginosa M11005 clinical isolate expressing blaKPC-2 gene by microdilution test; type: functional; in short: as §1
[35] = system: Klebsiella pneumoniae; assay: Antibacterial activity against Klebsiella pneumoniae PFAV3 by microdilution test; type: functional; in short: as §1
[36] = system: Enterococcus faecium; assay: Antibacterial activity against Enterococcus faecium M6261 by microdilution test; type: functional; in short: as §1
[37] = system: Pseudomonas aeruginosa; assay: Antibacterial activity against Pseudomonas aeruginosa M5109 clinical isolate expressing blaVIM and blaGES-1 gene by microdilution test; type: functional; in short: as §2
[38] = system: Enterococcus faecium; assay: Antibacterial activity against Enterococcus faecium M2619 clinical isolate expressing vanB gene by microdilution test; type: functional; in short: as §1
[39] = system: Enterococcus gallinarum; assay: Antibacterial activity against Enterococcus gallinarum M2723 clinical isolate expressing vanC1 and vanA gene by microdilution test; type: functional; in short: as §1
[40] = system: Enterococcus faecalis; assay: Antibacterial activity against Enterococcus faecalis M6983 clinical isolate expressing vanA gene by microdilution test; type: functional; in short: as §1
[41] = system: Enterococcus faecalis; assay: Antibacterial activity against Enterococcus faecalis M6534 clinical isolate expressing vanB gene by microdilution test; type: functional; in short: as §1
[42] = system: Pseudomonas aeruginosa; assay: Antibacterial activity against Pseudomonas aeruginosa M7907 clinical isolate expressing blaPER gene by microdilution test; type: functional; in short: as §2
[43] = system: Acinetobacter sp.; assay: Antibacterial activity against Acinetobacter sp. M5179 clinical isolate expressing blaOXA-51 gene by microdilution test; type: functional; in short: as §1
[44] = system: Acinetobacter sp.; assay: Antibacterial activity against Acinetobacter sp. M7489 clinical isolate expressing blaOXA-51 and blaTEM gene by microdilution test; type: functional; in short: as §1
[45] = system: Acinetobacter sp.; assay: Antibacterial activity against Acinetobacter sp. M5949 clinical isolate expressing blaOXA-23 and blaOXA-GVI gene by microdilution test; type: functional; in short: as §1
[46] = system: Pseudomonas aeruginosa; assay: Antibacterial activity against Pseudomonas aeruginosa M7728 clinical isolate expressing blaIMP gene by microdilution test; type: functional; in short: as §2
[47] = system: Pseudomonas aeruginosa; assay: Antibacterial activity against Pseudomonas aeruginosa M7723 clinical isolate expressing blaKPC-2 gene by microdilution test; type: functional; in short: as §2
[48] = system: Enterococcus gallinarum; assay: Antibacterial activity against Enterococcus gallinarum M2685 clinical isolate expressing vanC1 and vanA gene by microdilution test; type: functional; in short: as §1
[49] = system: Acinetobacter sp.; assay: Antibacterial activity against Acinetobacter sp. PFAV1 clinical isolate expressing blaOXA-51, blaOXA-58 and blaPER gene by microdilution test; type: functional; in short: as §1

CC[C@H](C)[C@H](NC(=O)[C@H](CCCCN)NC(=O)[C@H](CCCNC(=N)N)NC(=O)[C@H](CC(N)=O)NC(=O)CNC(=O)[C@H](CCCNC(=N)N)NC(=O)[C@H](Cc1ccccc1)NC(=O)[C@@H](NC(=O)[C@H](CS)NC(=O)[C@H](Cc1cnc[nH]1)NC(=O)[C@H](CC(C)C)NC(=O)[C@@H]1CCCN1C(=O)[C@H](CCC(N)=O)NC(=O)[C@@H]1CCCN1C(=O)[C@@H](NC(=O)[C@H](CC(N)=O)NC(=O)[C@@H]1CCCN1C(=O)[C@H](CC(C)C)NC(=O)CNC(=O)[C@@H](NC(=O)CNC(=O)[C@H](CO)NC(=O)[C@H](CC(C)C)NC(=O)[C@H](CC(C)C)NC(=O)[C@H](CC(=O)O)NC(=O)[C@H](CS)NC(=O)[C@@H](NC(=O)[C@@H](N)[C@@H](C)O)[C@@H](C)O)C(C)C)C(C)C)C(C)C)C(=O)N[C@@H](CCCCN)C(=O)N[C@@H](Cc1c[nH]c2ccccc12)C(N)=O (H-TTCDLLSGVGLPNVPQPLHCVFRGNRKIKW-NH2)
MIC90 [1]: inactive
MIC90 [2]: inactive
MIC90 [3]: inactive
MIC90 [4]: inactive
MIC90 [5]: inactive
hemolysis [6]: 1.72%
MIC90 [7]: inactive
MIC90 [8]: inactive
MIC90 [9]: inactive

H-FGKEKKAWWRRRKWLK-NH2
MIC90 [10]: inactive
MIC90 [11]: inactive
MIC90 [12]: inactive
MIC90 [13]: inactive
MIC90 [14]: inactive
MIC90 [15]: inactive
MIC90 [16]: inactive
MIC90 [17]: inactive
MIC90 [18]: inactive
MIC90 [1]: inactive
MIC90 [19]: inactive
MIC90 [20]: inactive
MIC90 [21]: inactive
MIC90 [22]: inactive
MIC90 [2]: inactive
MIC90 [23]: inactive
MIC90 [24]: inactive
MIC90 [25]: inactive
MIC90 [26]: inactive
MIC90 [27]: inactive
MIC90 [28]: inactive
MIC90 [29]: inactive
MIC90 [30]: inactive
MIC90 [31]: inactive
MIC90 [32]: inactive
MIC90 [33]: inactive
MIC90 [34]: inactive
MIC90 [35]: inactive
MIC90 [36]: inactive
MIC90 [37]: inactive
MIC90 [38]: inactive
MIC90 [39]: inactive
MIC90 [40]: inactive
MIC90 [41]: inactive
MIC90 [42]: inactive
MIC90 [43]: inactive
MIC90 [44]: inactive
MIC90 [45]: inactive
hemolysis [6]: 1.5%
MIC90 [7]: inactive
MIC90 [9]: inactive
MIC90 [46]: inactive
MIC90 [47]: inactive
MIC90 [48]: inactive
MIC90 [49]: inactive
